In brackets after ≈: the same amount, converted by molar mass. Blank lines part the entries; values can stand above or below the molecule they belong to. Activity calls are given as the source filed them. The rule behind the calls is not given here.
Assays:
Rattus norvegicus [1] = assay: Effect on TNFalpha level in Streptococcus pneumoniae infected Wistar rat CSF at 100 mg/kg, sc after 2 to 6 hrs y ELISA; assay type: functional; settings: route subcutaneous
Procedure, shortened: (§1)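 Infant Wistar rats (11 days old) infected intracisternally with S. pneumoniae serotype 3 (1.3 × 104 ± 0.5 × 10^4 CFU). Single s.c. antibiotic dose given 18 h post-infection. CSF sampled by intracisternal puncture 2 and 6 h after dosing and at 24 h post-infection. Samples spun 5 min at 13,000 rpm, 4°C to remove bacteria and leukocytes, diluted 20-fold, then assayed for rat TNF-α by ELISA (detection limit <5 pg/ml).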

Streptococcus pneumoniae [2] = assay: Antimicrobial activity against Streptococcus pneumoniae infected Wistar rat CSF assessed as decrease in bacterial titer at 100 mg/kg, sc after 2 hrs; assay type: functional; settings: route subcutaneous
Procedure, shortened: (§2)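 Eleven-day-old Wistar rats infected intracisternally with 1.3 × 104 ± 0.5 × 10^4 CFU of S. pneumoniae serotype 3 clinical isolate in 10 μl saline. Single s.c. antibiotic dose started 18 h post-infection. CSF taken by cisterna magna puncture before therapy and at 20 h and 24 h post-infection. CFU counted by plating serial dilutions of 10 μl CSF on blood agar (detection limit 10^3 CFU/ml).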

Streptococcus pneumoniae [3] = assay: Antibacterial activity against Streptococcus pneumoniae ATCC 49619; assay type: functional
Procedure, shortened: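 MIC by antibiotic gradient strip (Etest) on blood agar plates inoculated with the strain, per manufacturer's recommendations; reference strain tested in parallel with the serotype 3 clinical isolate.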

Streptococcus pneumoniae [4] = assay: Antibacterial activity against Streptococcus pneumoniae serotype 3; assay type: functional
Procedure, shortened: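 MIC by gradient-strip diffusion (Etest) on blood agar plates inoculated with the study's serotype 3 clinical isolate, run per manufacturer's recommendations. Reference strain ATCC 49619 was tested in parallel. Result read as MIC in mg/liter.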

Rattus norvegicus [5] = assay: Decrease on TNFalpha level in Streptococcus pneumoniae infected Wistar rat CSF at 100 mg/kg, sc after 24 hrs by ELISA; assay type: functional; settings: route subcutaneous; procedure, shortened: as §1
Streptococcus pneumoniae [6] = assay: Effect on Streptococcus pneumoniae infection induced brain injury in Wistar rat hippocampal dentate gyrus assessed as number of apoptotic cells at 50 mg/kg, sc after 40 hrs; assay type: functional; settings: route subcutaneous
Procedure, shortened: (§3)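 Following intracisternal pneumococcal infection and s.c. dosing from 18 h, brains were taken at 20, 24 or 40 h after PFA perfusion. Cells with fragmented bodies or condensed nuclei were counted blind in three ×400 fields in each of the four dentate gyrus blades. Counts averaged over twelve coronal sections per animal. Uninfected rats served as controls.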

Rattus norvegicus [7] = assay: Effect on TNFalpha level in Streptococcus pneumoniae infected Wistar rat CSF at 50 mg/kg, sc after 2 to 6 hrs y ELISA; assay type: functional; settings: route subcutaneous; procedure, shortened: as §1
Streptococcus pneumoniae [8] = assay: Effect on Streptococcus pneumoniae infection induced brain injury in Wistar rat hippocampal dentate gyrus assessed as number of apoptotic cells at 50 mg/kg, sc after 24 hrs; assay type: functional; settings: route subcutaneous; procedure, shortened: as §3
Streptococcus pneumoniae [9] = assay: Antimicrobial activity against Streptococcus pneumoniae infected Wistar rat CSF assessed as decrease in bacterial titer at 50 mg/kg, sc after 6 hrs; assay type: functional, organism-based; set-up: dose 50 mg/kg; procedure, shortened: as §2
Streptococcus pneumoniae [10] = assay: Effect on Streptococcus pneumoniae infection induced brain injury in Wistar rat hippocampal dentate gyrus assessed as number of apoptotic cells at 50 mg/kg, sc after 20 hrs; assay type: functional; settings: route subcutaneous; procedure, shortened: as §3
Streptococcus pneumoniae [11] = assay: Antimicrobial activity against Streptococcus pneumoniae infected Wistar rat CSF assessed as decrease in bacterial titer at 50 mg/kg, sc after 2 hrs; assay type: functional; settings: route subcutaneous; procedure, shortened: as §2
Streptococcus pneumoniae [12] = assay: Effect on Streptococcus pneumoniae infection induced elevation of MMP9 level in Wistar rat CSF assessed as MMP-9/MMP-2 index at 50 mg/kg, sc after 24 hrs by gel zymography; assay type: functional; settings: route subcutaneous
Procedure, shortened: (§4)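 Intracisternally infected 11-day-old Wistar rats (S. pneumoniae serotype 3) dosed s.c. from 18 h. CSF sampled at 20, 24 or 40 h post-infection. 3 μl CSF run on nonreducing 10% SDS-PAGE containing 1% gelatin. Gels washed 1 h in 2.5% Triton X-100, incubated 18 h at 37°C (50 mM NaCl, 10 mM CaCl2, 50 mM Tris, pH 7.6), Coomassie stained. Lysis zones at 92 and 72 kDa measured by densitometry and reported as MMP-9/MMP-2 ratio. Uninfected saline-injected rats served as controls.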

Rattus norvegicus [13] = assay: Decrease in TNFalpha level in Streptococcus pneumoniae infected Wistar rat CSF at 50 mg/kg, sc after 24 hrs by ELISA; assay type: functional; settings: route subcutaneous; procedure, shortened: as §1
Streptococcus pneumoniae [14] = assay: Effect on Streptococcus pneumoniae infection induced elevation of MMP9 level in Wistar rat CSF assessed as MMP-9/MMP-2 index at 50 mg/kg, sc after 20 hrs by gel zymography; assay type: functional; settings: route subcutaneous; procedure, shortened: as §4
Streptococcus pneumoniae [15] = assay: Effect on Streptococcus pneumoniae infection induced elevation of MMP9 level in Wistar rat CSF assessed as MMP-9/MMP-2 index at 50 mg/kg, sc after 40 hrs by gel zymography; assay type: functional; settings: route subcutaneous; procedure, shortened: as §4

MIC (Streptococcus pneumoniae [3]): 0.094 µg/mL (≈ 0.169 µM)
MIC (Streptococcus pneumoniae [4]): 0.023 µg/mL (≈ 0.0415 µM)
SMILES: CO/N=C(\C(=O)N[C@@H]1C(=O)N2C(C(=O)O)=C(CSc3nc(=O)c(O)nn3C)CS[C@H]12)c1csc(N)n1 [CEFTRIAXONE]
Activity (Rattus norvegicus [1]): 4578 pg/mL
Log10 cfu (Streptococcus pneumoniae [2]): 6.3 /ml
Activity (Rattus norvegicus [5]): 249 pg/mL

SMILES: CCCCCCCCCC(=O)N[C@@H](Cc1c[nH]c2ccccc12)C(=O)N[C@H](CC(N)=O)C(=O)N[C@@H](CC(=O)O)C(=O)N[C@@H]1C(=O)NCC(=O)N[C@@H](CCCN)C(=O)N[C@@H](CC(=O)O)C(=O)N[C@H](C)C(=O)N[C@@H](CC(=O)O)C(=O)NCC(=O)N[C@H](CO)C(=O)N[C@@H]([C@H](C)CC(=O)O)C(=O)N[C@@H](CC(=O)c2ccccc2N)C(=O)O[C@@H]1C
Activity (Streptococcus pneumoniae [6]): 6.1%
Activity (Rattus norvegicus [7]): 3059 pg/mL
Activity (Streptococcus pneumoniae [8]): 14.9%
Activity (Streptococcus pneumoniae [9]): Active
Activity (Streptococcus pneumoniae [10]): 5.5%
MIC (Streptococcus pneumoniae [3]): 0.38 µg/mL (≈ 0.234 µM)
MIC (Streptococcus pneumoniae [4]): 0.25 µg/mL (≈ 0.154 µM)
Log10 cfu (Streptococcus pneumoniae [11]): 3.6 /ml
Ratio (Streptococcus pneumoniae [12]): 1.2
Activity (Rattus norvegicus [13]): 352 pg/mL
Ratio (Streptococcus pneumoniae [14]): 1.6
Ratio (Streptococcus pneumoniae [15]): 0.6
